Published values pooled from the literature.
Compare with care: the assays were run in different laboratories.
Target: Mitogen-activated protein kinase 3 (MAPK3, Homo sapiens, UniProt P27361)

COc1cc(Nc2ncc(F)c(Nc3ccc4c(n3)NC(=O)C(C)(C)O4)n2)cc(OC)c1OC
inhibition (binding, competition with immobilised ligand; 10 µM): 0%

COc1ncccc1-c1cnn2ccc(N3CCN(C(=O)OC(C)C)CC3)nc12
remaining binding (binding, competition with immobilised ligand; 1 µM): 100%

Cn1cc(-c2cc(F)cc(N3CCn4c(cc5c4CCCC5)C3=O)c2CO)cc(Nc2ccc(N3CCN(C4COC4)CC3)cn2)c1=O
inhibition (enzyme activity, inhibitor; 0.1 µM): 14%

N#CC1(c2ccccn2)CCN(Cc2cc(C(=O)O)c(=O)n3ccccc23)CC1
remaining binding (cell-free assay, competition with immobilised ligand; 1 µM): 100%

CC(C)(C)c1cc(C=C(C#N)C#N)cc(Br)c1O
remaining activity (enzyme activity, inhibitor; 0.5 µM): 105%

Cc1nn(C)cc1-c1nc2c(N3CCN(Cc4ccc(Cl)cc4)CC3)c(Cl)cnc2[nH]1
remaining binding (binding, competition with immobilised ligand; 1 µM): 100%

C[C@@H](O)[C@H](N)C(=O)N1CCC[C@H]1C(=O)N1CCC[C@H]1C(=O)N[C@H](C(N)=O)[C@@H](C)O
inhibition (enzyme activity, inhibitor; 30 µM): 3%

O=c1[nH]c2ccccc2n1C1CCN(Cc2ccc(-c3[nH]c4cc5ncnc5cc4nc3-c3ccccc3)cc2)CC1
remaining signal (cell-free assay; 0.5 µM): 118%

CN[C@@]1(c2ccccc2Cl)CCCCC1=O
inhibition (enzyme activity, inhibitor; 30 µM): -4%

Cn1cncc1[C@@](O)(COc1ccc(C#N)cc1-c1ccc(OC(F)(F)F)cc1)c1ccc(C#N)cc1
remaining binding (cell-free assay, competition with immobilised ligand; 1 µM): 83%

Nc1ncc(-c2nc(N3CCOCC3)nc(N3CCOCC3)n2)c(C(F)F)n1
remaining binding (binding, competition with immobilised ligand; 10 µM): 89%
